Series [1] in a line: Cardiovascular toxicity in rat assessed as valvulo-pathy at 1 mg/kg, po for 10 days. Conditions: in vivo, 240 h. The class given is organism-based. The essentials:
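Exploratory toxicology studies of 10 days with daily oral dosing in rats and dogs. Cardiovascular findings, including valvulopathy and aortic pathology, were assessed.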

The nature of series [2]: Intrinsic permeability in human Caco2 cells. Type of series: ADME, cell-based. Conditions: Caco-2. On the technique in general: Caco-2 cells form a polarised layer with tight junctions and transporters.
The nature of series [3]: Cmax in Balb/C mouse at 10 mg/kg, po. Type of series: ADME, organism-based. Also noted: dose 10 mg/kg, route oral. Conditions: in vivo. In a few lines: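 Male Balb/C mice, n = 3, dosed at 5 mg/kg iv or 10 mg/kg po. The vehicle was 70% 25 mM acetate buffer pH 4.0, 5% ethanol and 25% PEG 400.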
The nature of series [4]: Total AUC in Sprague Dawley rat at 5 mg/kg, iv. The class given is ADME, organism-based. Also on record: dose 5 mg/kg, route intravenous, time AUCmax. Conditions: in vivo. In a few lines:
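Male Sprague–Dawley rats (n = 3) received a PEG400 solution iv at 5 mg/kg and po at 10 mg/kg.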

The target in the next series is TGF-beta receptor type-2 (Homo sapiens, UniProt P37173). Briefly: Inhibition of wild type His-tagged TGFBR2 kinase domain (unknown origin) incubated for 1 hr by HTRF analysis. On the technique in general: In TR-FRET formats the signal depends on donor and acceptor labels being close together.
Series [5] is described as follows: Cmax in Sprague Dawley rat at 10 mg/kg, po. Type of series: ADME, organism-based. Also on record: dose 10 mg/kg, route oral. The following applies: in vivo. In a few lines: (§1)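 Male Sprague–Dawley rats, n = 3, given 5 mg/kg iv or 10 mg/kg po as a PEG400 solution.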
Series [6] is described as follows: Protein binding in dog serum assessed as unbound fraction. Type of series: ADME, cell-free, Canis lupus familiaris.
Series [7] in a line: Metabolic stability of compound in human liver microsomes assessed as compound remaining. The class given is ADME, Microsome.
A short description of series [8]: Half life in rat hepatocytes. Type of series: ADME, cell-based, Hepatocyte.
The nature of series [9]: Aqueous solubility of the compound at pH 6.5. The class given is physicochemical. The following applies: aqueous solution, read-out: solubility.
Series [10] in a line: Clearance in Sprague Dawley rat at 5 mg/kg, iv. Type of series: ADME, organism-based. Conditions: in vivo. In a few lines: as §1
Series [11] concerns the target T1, TGF-beta receptor type-1 (Homo sapiens, UniProt P36897).
T1 sequence (P36897 whole entry): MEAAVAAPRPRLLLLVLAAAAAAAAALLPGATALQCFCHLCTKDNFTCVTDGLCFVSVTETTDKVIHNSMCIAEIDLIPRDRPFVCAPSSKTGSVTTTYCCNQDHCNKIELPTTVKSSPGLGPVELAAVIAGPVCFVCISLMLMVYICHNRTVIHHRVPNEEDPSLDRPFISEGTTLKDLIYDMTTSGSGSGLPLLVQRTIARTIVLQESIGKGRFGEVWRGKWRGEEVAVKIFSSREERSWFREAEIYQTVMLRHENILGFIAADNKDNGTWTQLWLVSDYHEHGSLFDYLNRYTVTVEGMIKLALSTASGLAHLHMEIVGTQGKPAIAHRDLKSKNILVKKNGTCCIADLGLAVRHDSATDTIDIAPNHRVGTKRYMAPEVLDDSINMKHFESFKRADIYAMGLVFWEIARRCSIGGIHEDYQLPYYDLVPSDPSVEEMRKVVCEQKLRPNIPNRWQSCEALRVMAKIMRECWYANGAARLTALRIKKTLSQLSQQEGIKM
Briefly: Inhibition of TGFbetaR1 in TGFbeta-stimulated human T cells assessed as reduction in SMAD3 phosphorylation preincubated for 1 hr followed by TGFbeta-stimulation for 90 mins by Alphalisa assay. (Bead proximity is the source of the signal in Alpha formats.)

Series [12] has as its target T2, TGF-beta receptor type-1 (Mus musculus, UniProt Q64729).
T2 sequence (Q64729 whole entry): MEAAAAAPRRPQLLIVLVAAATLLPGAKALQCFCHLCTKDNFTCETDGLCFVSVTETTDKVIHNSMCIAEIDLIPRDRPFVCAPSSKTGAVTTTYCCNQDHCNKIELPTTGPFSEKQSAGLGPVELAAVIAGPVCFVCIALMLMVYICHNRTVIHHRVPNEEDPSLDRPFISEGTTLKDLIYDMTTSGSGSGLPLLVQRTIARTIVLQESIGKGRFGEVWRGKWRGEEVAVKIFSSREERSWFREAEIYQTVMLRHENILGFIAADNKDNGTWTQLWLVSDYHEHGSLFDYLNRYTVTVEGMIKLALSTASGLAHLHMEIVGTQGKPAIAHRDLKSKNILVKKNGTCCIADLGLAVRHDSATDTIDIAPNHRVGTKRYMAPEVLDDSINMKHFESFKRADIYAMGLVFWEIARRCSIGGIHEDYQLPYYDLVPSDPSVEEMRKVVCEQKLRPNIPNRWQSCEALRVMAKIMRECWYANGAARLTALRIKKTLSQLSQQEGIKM
Briefly: Inhibition of TGFBR1 in mouse biochemical assay assessed as apparent inhibition constant. Conditions: read-out: Ki(app).

Series [13] in a line: Half life in dog liver microsomes in presence of NADPH. Type of series: ADME, Canis lupus familiaris, Microsome.
The target in the next series is T3, Cytochrome P450 2C8 (Homo sapiens, UniProt P10632).
T3 sequence (P10632 whole entry): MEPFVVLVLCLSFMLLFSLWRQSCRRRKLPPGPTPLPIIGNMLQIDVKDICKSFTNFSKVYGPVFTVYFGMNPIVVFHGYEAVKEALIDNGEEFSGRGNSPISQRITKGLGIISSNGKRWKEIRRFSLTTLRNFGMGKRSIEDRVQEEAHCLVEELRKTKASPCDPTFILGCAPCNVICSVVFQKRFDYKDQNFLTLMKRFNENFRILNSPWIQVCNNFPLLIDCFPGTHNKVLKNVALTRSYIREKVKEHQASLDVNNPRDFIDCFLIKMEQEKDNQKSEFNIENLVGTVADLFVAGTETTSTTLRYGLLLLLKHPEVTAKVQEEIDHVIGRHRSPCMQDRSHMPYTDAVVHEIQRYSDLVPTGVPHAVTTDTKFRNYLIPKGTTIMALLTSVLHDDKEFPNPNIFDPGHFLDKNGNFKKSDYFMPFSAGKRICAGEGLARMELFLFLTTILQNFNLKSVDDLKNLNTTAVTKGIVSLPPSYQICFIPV
Briefly: Induction of recombinant CYP2C8 (unknown origin) up to 24 microM. The class given is ADME. The following applies: recombinant enzyme.

In another series the test system is MC-38. Briefly: Induction of long-term antitumor memory response in compound-mediated tumor cured C57Bl/6 mouse allografted with mouse MC38 cells assessed as reduction in tumor growth following rechallenge with newly implanted mouse MC38 cells treated at 3.75 to 15 mg/kg, po qd for 28 days and cotreated with anti-PD1 at 10 mg/kg, ip every 4 days for 3 doses prior to MC38 cells rechallenge by digital caliper analysis. The class given is functional, organism-based. In a few lines: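 Mice cured by oral dosing plus anti-PD-1 (10 mg/kg IP, every 4 days, three doses) were re-implanted with MC38 or LL2 cells. Tumor growth was compared with naive mice.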

Series [14] is described as follows: MRT in Balb/C mouse at 5 mg/kg, iv. The class given is ADME, organism-based. Conditions: in vivo. In a few lines:
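Male Balb/C mice (n = 3) dosed iv at 5 mg/kg and po at 10 mg/kg. Vehicle was 70% 25 mM acetate buffer pH 4.0, 5% ethanol and 25% PEG 400.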

SMILES strings stand for the structures. Converted amounts (≈) assume the structure as drawn. The source made the active and inactive calls.

Chain of TGF-beta receptor type-2 (P37173 whole entry, the tested form may be a part): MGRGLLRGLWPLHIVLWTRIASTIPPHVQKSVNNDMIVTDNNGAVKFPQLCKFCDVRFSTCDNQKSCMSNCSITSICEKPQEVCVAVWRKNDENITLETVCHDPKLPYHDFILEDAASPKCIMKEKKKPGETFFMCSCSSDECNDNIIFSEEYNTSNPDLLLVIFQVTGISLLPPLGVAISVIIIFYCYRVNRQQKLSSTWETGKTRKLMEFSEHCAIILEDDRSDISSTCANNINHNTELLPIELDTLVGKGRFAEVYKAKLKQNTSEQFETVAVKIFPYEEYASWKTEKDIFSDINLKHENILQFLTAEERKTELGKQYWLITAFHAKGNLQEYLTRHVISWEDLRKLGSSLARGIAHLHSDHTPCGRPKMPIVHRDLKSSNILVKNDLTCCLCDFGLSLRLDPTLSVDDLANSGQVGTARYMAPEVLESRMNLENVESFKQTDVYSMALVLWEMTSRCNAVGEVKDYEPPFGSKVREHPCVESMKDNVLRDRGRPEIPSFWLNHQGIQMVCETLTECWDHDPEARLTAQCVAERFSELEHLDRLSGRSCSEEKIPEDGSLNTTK

As a reminder, the Papp is a coefficient for how fast a substance crosses the barrier. Read a low Papp as slow passage. In general, Cmax refers to the highest concentration seen after dosing. One may read the AUC as concentration integrated over time. The low end stands for less exposure, the high end for more exposure. As usually defined, the IC50 is the point on the concentration scale where inhibition reaches its midpoint. What is called fraction unbound is the share of the substance not bound to proteins or other matrix. In general, half-life refers to the time needed for the level to fall by half in the phase considered. What is called solubility is how much of the substance goes into solution per volume. In general, clearance refers to the rate of elimination divided by the concentration. Higher therefore signals efficient removal. What is called MRT is the average time that molecules of a dose stay in the body. Consider `N#Cc1cnc2ccc(-c3c(-c4ccc(F)c(Cl)c4)ncn3CCO)nn12`, for which the Activity result is reported as “Toxic” in series [1] and “Not Active” at Cytochrome P450 2C8. Besides, the Papp in series [2] turned out to be 27.2 ×10⁻⁶ cm/s. Also, the Cmax in [3] turned out to be 16 µM; in [5] it was 12.7 µM. In addition, the AUC in series [4] turned out to be 39.6 µM·h. For the same compound, the IC50 against TGF-beta receptor type-2 is more than 15000 nM; at TGF-beta receptor type-1 [11] it was 150 nM. Besides, in series [6], the fraction unbound worked out at 0.13. Besides, the Stability in [7] came out at 77%. In addition, the half-life in series [8] was 5.33 h; in [13], 0.617 h. Also, in series [9], the solubility was 47 µg/mL (≈ 123 µM). The same compound came in with a clearance in [10] of 5.6 mL/min/kg. Also, the Ki at TGF-beta receptor type-1 [12] was 1.4 nM. The outcome in the series on MC-38 was Active. For the same compound, in [14], the MRT was 9 h.
